For one data set, the system named is MCF7. The data set is described as follows: Cytotoxicity against human MCF7 cells after 72 hrs by sulforhodamine B assay. Type of data set: functional, cell-based. Particulars: MCF7, 72 h. Background: The SRB assay estimates cell density from bound dye.
Data set [1] is described as follows: Toxicity in Artemia salina assessed as mortality after 72 hrs. Particulars: in vivo, read-out: LD50. The class given is organism-based. A digest of the protocol: (§1)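 Artemia salina larvae, 20 per 5 mL saline vial, were exposed to compound at […]. Three replicates were run per concentration. Living larvae were counted after 72 h, with data as mean ± SD.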
The nature of data set [2]: Toxicity in Artemia salina assessed as mortality at 1000 ug/mL after 72 hrs. The class given is organism-based. To be noted: in vivo, read-out: Activity. A digest of the protocol:
as §1

The nature of data set [3]: (§2) Toxicity in Artemia salina assessed as mortality at 100 ug/mL after 72 hrs. The class given is organism-based. Particulars: in vivo, read-out: Activity. In a few lines:
as §1

A short description of data set [4]: Ratio of IC50 for human HepG2 cells to LD50 for Artemia salina.
A short description of data set [5]: Ratio of IC50 for human MCF7 cells to LD50 for Artemia salina.
In data set [6] the test system is Escherichia coli. The data set can be described thus: Antibacterial activity against Escherichia coli NCIM2065 at 10 mg after 24 to 48 hrs by agar well diffusion method. The class given is functional. Particulars: read-out: DIZ. A digest of the protocol:
(§3)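 Cut-plug well assay: each well filled with 10 mg of powdered compound. Bacteria were on nutrient agar (peptone, beef extract, NaCl) at pH 7, and yeasts on Sabouraud agar (glucose, peptone) at pH 6.0. Plates were incubated at 30 °C for 24–48 h, and inhibition zone diameters were measured in triplicate.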
In general terms: In agar diffusion tests the substance spreads into inoculated agar from a disc or well.

In data set [7] the test system is Staphylococcus aureus. The data set can be described thus: Antibacterial activity against Staphylococcus aureus ATCC 25292 at 10 mg after 24 to 48 hrs by agar well diffusion method. To be noted: read-out: DIZ. The class given is functional. In a few lines: as §3
The test system of data set [8] is Bacillus subtilis. The data set is described as follows: Antibacterial activity against Bacillus subtilis PC1219 at 10 mg after 24 to 48 hrs by agar well diffusion method. The class given is functional. To be noted: read-out: DIZ. In a few lines:
as §3

The subject of data set [9] is Candida albicans. The data set can be described thus: Antifungal activity against Candida albicans at 10 mg after 24 to 48 hrs by agar well diffusion method. Particulars: read-out: DIZ. The class given is functional. In a few lines: as §3
Data set [10] relates to Saccharomyces cerevisiae. The data set is described as follows: Antifungal activity against Saccharomyces cerevisiae at 10 mg after 24 to 48 hrs by agar well diffusion method. To be noted: read-out: DIZ. The class given is functional. In a few lines:
as §3

In data set [11] the test system is Escherichia coli. The data set is described as follows: Antibacterial activity against Escherichia coli NCIM2065 after 24 to 48 hrs by agar disc diffusion method. Type of data set: functional. In a few lines: (§4)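 Filter-paper discs (5 mm) were impregnated with compound in DMSO at […]. Nutrient agar was seeded with 100 µL inoculum: 5 × 10^5 for bacteria, 4 × 10^4 for yeasts. Controls were ciprofloxacin discs for bacteria, amphotericin B discs for yeasts, and DMSO blanks. Plates were held at 37 °C for 24–48 h; zone diameter (mm) given as triplicate mean ± SD.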

The test system of data set [12] is Staphylococcus aureus. The data set is described as follows: Antibacterial activity against Staphylococcus aureus ATCC 25292 after 24 to 48 hrs by agar disc diffusion method. The class given is functional. A digest of the protocol:
as §4

Data set [13] deals with Bacillus subtilis. The data set can be described thus: Antibacterial activity against Bacillus subtilis PC1219 after 24 to 48 hrs by agar disc diffusion method. The class given is functional. In a few lines: as §4
For data set [14], the system named is Candida albicans. The data set is described as follows: Antifungal activity against Candida albicans after 24 to 48 hrs by agar disc diffusion method. Type of data set: functional. A digest of the protocol:
as §4

For data set [15], the system named is Saccharomyces cerevisiae. The data set can be described thus: Antifungal activity against Saccharomyces cerevisiae after 24 to 48 hrs by agar disc diffusion method. The class given is functional. In a few lines:
as §4

For the next data set, the system named is HepG2. The data set is described as follows: Cytotoxicity against human HepG2 cells after 72 hrs by sulforhodamine B assay. The class given is functional, cell-based. Particulars: HepG2, 72 h.
The subject of the next data set is Artemia salina. The description is as §2. Particulars: in vivo, 72 h. Type of data set: organism-based. In a few lines: as §1

In brackets after ≈: the same amount, converted by molar mass.

Consider `CC(Nc1ccc(Cl)cc1)(c1cccnc1)P(=O)(Oc1ccccc1)Oc1ccccc1` (centres undefined), for which the figures for the IC50 in the data set on MCF7 and with HepG2 were 17.6 µg/mL (≈ 37.9 µM) and 15.8 µg/mL (≈ 34 µM), respectively. Also, the LC50 at 72 h in [1] amounted to 38 µg/mL (≈ 81.7 µM). Also, the mortality at 72 h, 1000 ug/mL in [2] came out at 100%. The mortality at 72 h, 100 ug/mL in data set [3] was 15%. In addition, the Ratio was determined as 0.415 in data set [4] and 0.463 in data set [5]. Besides, the zone of inhibition at 10000 µg/disc in the data set on Escherichia coli [6] is 20 mm; in the data set on Staphylococcus aureus [7] it was 21 mm; in the data set with Bacillus subtilis [8], 25 mm; in the data set with Candida albicans [9], 23 mm; with Saccharomyces cerevisiae [10] it was 23 mm. The minimum inhibitory concentration (MIC) with Escherichia coli [11], with Staphylococcus aureus [12], against Bacillus subtilis [13], against Candida albicans [14] and against Saccharomyces cerevisiae [15] was 10 µg/mL (≈ 21.5 µM) in each case.
Take `CC(Nc1ccccc1)(c1cccnc1)P(=O)(Oc1ccccc1)Oc1ccccc1` (centres undefined): the 50% inhibitory concentration (IC50) (commonly the concentration that gives 50% inhibition) with MCF7 is 18.2 µg/mL (≈ 42.3 µM); with HepG2 it was 17.3 µg/mL (≈ 40.2 µM). Besides, in [1], the LC50 at 72 h was found to be 915 µg/mL (≈ 2130 µM). Moreover, the mortality at 72 h, 1000 ug/mL in [2] came out at 60%. For the same compound, the Activity result in the data set with Artemia salina is on record as “Non-toxic”. Further, the figures for the Ratio in data set [4] and in data set [5] were 0.019 and 0.02, respectively. Also, the zone of inhibition at 10000 µg/disc in the data set on Escherichia coli [6] was 13 mm; with Staphylococcus aureus [7], 12 mm; with Bacillus subtilis [8] it was 15 mm; in the data set on Candida albicans [9] it was 13 mm; in the data set on Saccharomyces cerevisiae [10], 14 mm. Further, the MIC (in general, the least concentration at which growth counts as inhibited) with Escherichia coli [11] is 100 µg/mL (≈ 232 µM); against Staphylococcus aureus [12], 10 µg/mL (≈ 23.2 µM); in the data set with Bacillus subtilis [13], 10 µg/mL (≈ 23.2 µM); against Candida albicans [14] it was 10 µg/mL (≈ 23.2 µM); in the data set with Saccharomyces cerevisiae [15] it was 10 µg/mL (≈ 23.2 µM).
As to `Cc1ccc(NC(C)(c2cccnc2)P(=O)(Oc2ccccc2)Oc2ccccc2)cc1` (centres undefined), the concentration for half-maximal inhibition (IC50) in the data set on MCF7 amounted to 20.2 µg/mL (≈ 45.4 µM); in the data set with HepG2 it was 13.3 µg/mL (≈ 29.9 µM). Also, the LC50 at 72 h in data set [1] was found to be 83 µg/mL (≈ 187 µM). Further, the mortality at 72 h, 1000 ug/mL in data set [2] came out at 10%. The Ratio in data set [4] is given as 0.16; in [5], 0.243. Moreover, the zone of inhibition at 10000 µg/disc was determined as 22 mm with Escherichia coli [6]; 19 mm with Staphylococcus aureus [7]; 15 mm with Bacillus subtilis [8]; 17 mm with Candida albicans [9]; 16 mm in the data set with Saccharomyces cerevisiae [10]. The minimal inhibitory concentration (MIC) with Escherichia coli [11] is 10 µg/mL (≈ 22.5 µM); in the data set with Staphylococcus aureus [12] it was 50 µg/mL (≈ 112 µM); against Bacillus subtilis [13], 10 µg/mL (≈ 22.5 µM); against Candida albicans [14], 10 µg/mL (≈ 22.5 µM); with Saccharomyces cerevisiae [15], 10 µg/mL (≈ 22.5 µM).
Regarding `CC(Nc1ccc(O)cc1)(c1cccnc1)P(=O)(Oc1ccccc1)Oc1ccccc1` (centres undefined), the IC50 was found to be 19.6 µg/mL (≈ 43.9 µM) in the data set on MCF7 and 17.1 µg/mL (≈ 38.3 µM) in the data set with HepG2. In [1], the LC50 at 72 h was 1000 µg/mL (≈ 2240 µM). Also, the mortality at 72 h, 1000 ug/mL in [2] worked out at 60%. In the data set on Artemia salina, the Activity entry is on record as “Non-toxic”. Also, the figures for the Ratio in data set [4] and in data set [5] were 0.017 and 0.02, respectively. For the same compound, the zone of inhibition at 10000 µg/disc with Escherichia coli [6] came to 20 mm; in the data set with Staphylococcus aureus [7], 21 mm; with Bacillus subtilis [8] it was 20 mm; with Candida albicans [9], 15 mm; in the data set with Saccharomyces cerevisiae [10] it was 16 mm. In addition, the minimal inhibitory concentration (MIC) against Escherichia coli [11], with Staphylococcus aureus [12], in the data set with Bacillus subtilis [13], against Candida albicans [14] and against Saccharomyces cerevisiae [15] was 10 µg/mL (≈ 22.4 µM) throughout.
For the compound `CC(NNc1ccccc1)(c1cccnc1)P(=O)(Oc1ccccc1)Oc1ccccc1` (centres undefined), the IC50 in the data set on MCF7 is 19.4 µg/mL (≈ 43.6 µM); with HepG2, 17.6 µg/mL (≈ 39.5 µM). For the same compound, the LC50 at 72 h in data set [1] came out at 843 µg/mL (≈ 1890 µM). For the same compound, the mortality at 72 h, 1000 ug/mL in data set [2] came out at 60%. Also, in the data set on Artemia salina, the Activity result is on record as “Non-toxic”. For the same compound, the Ratio is given as 0.02 in data set [4] and 0.023 in [5]. In addition, the zone of inhibition at 10000 µg/disc with Escherichia coli [6] came out at 32 mm; in the data set with Staphylococcus aureus [7], 28 mm; in the data set on Bacillus subtilis [8], 26 mm; in the data set on Candida albicans [9] it was 26 mm; in the data set on Saccharomyces cerevisiae [10], 27 mm. The minimum inhibitory concentration (MIC) in the data set with Escherichia coli [11], with Staphylococcus aureus [12], with Bacillus subtilis [13], in the data set with Candida albicans [14] and in the data set on Saccharomyces cerevisiae [15] was 10 µg/mL (≈ 22.4 µM) throughout.
For the compound `C[C@@H]1[C@H](O)[C@@H](C)/C=C/C=C/C=C/C=C/C=C/C=C/C=C/[C@H](O[C@@H]2O[C@H](C)[C@@H](O)[C@H](N)[C@@H]2O)C[C@@H]2O[C@](O)(C[C@@H](O)C[C@@H](O)[C@H](O)CC[C@@H](O)C[C@@H](O)CC(=O)O[C@H]1C)C[C@H](O)[C@H]2C(=O)O` [AMPHOTERICIN B], the minimal inhibitory concentration (MIC) in the data set with Candida albicans [14] and with Saccharomyces cerevisiae [15] was 15 µg/mL (≈ 16.2 µM) each time.
Consider `O=C(O)c1cn(C2CC2)c2cc(N3CCNCC3)c(F)cc2c1=O` [CIPROFLOXACIN], for which the minimal inhibitory concentration (MIC) against Escherichia coli [11], with Staphylococcus aureus [12] and in the data set with Bacillus subtilis [13] was 5 µg/mL (≈ 15.1 µM) each time.

The values are drawn from ChEMBL document CHEMBL1955724, “Synthesis, antimicrobial and anticancer activities of a novel series of diphenyl 1-(pyridin-3-yl)ethylphosphonates” (Bioorg Med Chem, 2012).
